Reference: ChEMBL document CHEMBL2062435, “Synthesis and in vitro antibacterial activity of gemifloxacin derivatives containing a substituted benzyloxime moiety” (2012)

How the values were obtained:
Assay type in all cases: functional
Staphylococcus aureus [1] = test: Antimicrobial activity against extended spectrum beta-lactamases-producing methicillin-sensitive Staphylococcus aureus 10-13 after 18-24 hrs by two-fold serial dilution method
Summary of the method: (§1)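 Agar-medium twofold serial dilution against Gram-positive and Gram-negative strains; MIC taken as the lowest compound concentration giving complete inhibition of bacterial growth after incubation at 35 °C for 18-24 h.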

[2] = test system: Staphylococcus epidermidis; test: Antimicrobial activity against extended spectrum beta-lactamases-producing methicillin-sensitive Staphylococcus epidermidis 10-11 after 18-24 hrs by two-fold serial dilution method; summary of the method: as §1
Enterococcus faecalis [3] = test: Antimicrobial activity against Enterococcus faecalis 10-5 after 18-24 hrs by two-fold serial dilution method; summary of the method: as §1
Enterococcus faecium = test: Antimicrobial activity against Enterococcus faecium 10-9 after 18-24 hrs by two-fold serial dilution method; summary of the method: as §1
Streptococcus pneumoniae [4] = test: Antimicrobial activity against extended spectrum beta-lactamases-producing Streptococcus pneumoniae 10-1 after 18-24 hrs by two-fold serial dilution method; summary of the method: as §1
Escherichia coli [5] = test: Antimicrobial activity against Escherichia coli ATCC 25922 after 18-24 hrs by two-fold serial dilution method; summary of the method: as §1
Escherichia coli [6] = test: Antimicrobial activity against Escherichia coli 10-1 after 18-24 hrs by two-fold serial dilution method; summary of the method: as §1
Escherichia coli [7] = test: Antimicrobial activity against Escherichia coli 10-2 after 18-24 hrs by two-fold serial dilution method; summary of the method: as §1
Escherichia coli [8] = test: Antimicrobial activity against extended spectrum beta-lactamases-producing Escherichia coli 10-3 after 18-24 hrs by two-fold serial dilution method; summary of the method: as §1
Escherichia coli [9] = test: Antimicrobial activity against extended spectrum beta-lactamases-producing Escherichia coli 10-4 after 18-24 hrs by two-fold serial dilution method; summary of the method: as §1
Klebsiella pneumoniae [10] = test: Antimicrobial activity against extended spectrum beta-lactamases-producing Klebsiella pneumoniae 10-2 after 18-24 hrs by two-fold serial dilution method; summary of the method: as §1
Klebsiella pneumoniae [11] = test: Antimicrobial activity against Klebsiella pneumoniae 10-4 after 18-24 hrs by two-fold serial dilution method; summary of the method: as §1
Pseudomonas aeruginosa [12] = test: Antimicrobial activity against Pseudomonas aeruginosa 10-12 after 18-24 hrs by two-fold serial dilution method; summary of the method: as §1
Pseudomonas aeruginosa [13] = test: Antimicrobial activity against extended spectrum beta-lactamases-producing Pseudomonas aeruginosa 10-15 after 18-24 hrs by two-fold serial dilution method; summary of the method: as §1
Pseudomonas aeruginosa [14] = test: Antimicrobial activity against extended spectrum beta-lactamases-producing Pseudomonas aeruginosa 10-20 after 18-24 hrs by two-fold serial dilution method; summary of the method: as §1
Staphylococcus aureus [15] = test: Antimicrobial activity against methicillin-resistant Staphylococcus aureus clinical isolate after 18-24 hrs by two-fold serial dilution method
Summary of the method: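 Agar twofold serial dilution MIC against clinical isolates. MIC was taken as the lowest concentration giving complete inhibition of bacterial growth after incubation at 35 °C for 18-24 h.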

Staphylococcus aureus [16] = test: Ratio of levofloxacin MIC to compound MIC for extended spectrum beta-lactamases-producing methicillin-sensitive Staphylococcus aureus 10-13 after 18-24 hrs by two-fold serial dilution method
Summary of the method: (§2)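 MICs were determined by the standard twofold serial dilution method on agar media against the test strains, with levofloxacin run as a reference. MIC is the lowest concentration giving complete inhibition of bacterial growth after 18–24 h incubation at 35 °C. The ratio is levofloxacin MIC divided by test-compound MIC.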

Staphylococcus aureus [17] = test: Ratio of levofloxacin MIC to compound MIC for extended spectrum beta-lactamases-producing methicillin-sensitive Staphylococcus aureus 10-14 after 18-24 hrs by two-fold serial dilution method; summary of the method: as §2
Enterococcus faecalis [18] = test: Ratio of levofloxacin MIC to compound MIC for Enterococcus faecalis 10-6 after 18-24 hrs by two-fold serial dilution method
Streptococcus pneumoniae [19] = test: Ratio of levofloxacin MIC to compound MIC for extended spectrum beta-lactamases-producing Streptococcus pneumoniae 10-1 after 18-24 hrs by two-fold serial dilution method
Staphylococcus aureus [20] = test: Ratio of gemifloxacin MIC to compound MIC for Staphylococcus aureus ATCC […] after 18-24 hrs by two-fold serial dilution method
Enterococcus faecalis [21] = test: Ratio of gemifloxacin MIC to compound MIC for Enterococcus faecalis 10-6 after 18-24 hrs by two-fold serial dilution method
Streptococcus pneumoniae [22] = test: Ratio of gemifloxacin MIC to compound MIC for extended spectrum beta-lactamases-producing Streptococcus pneumoniae 10-4 after 18-24 hrs by two-fold serial dilution method

SMILES: COc1ccc(OC)c(CO/N=C2\CN(c3nc4c(cc3F)c(=O)c(C(=O)O)cn4C3CC3)CC2CN)c1.CS(=O)(=O)O (racemic)
- MIC (Staphylococcus aureus [1]): 0.03 µg/mL
- MIC [2]: 0.25 µg/mL
- MIC (Enterococcus faecalis [3]): 0.25 µg/mL
- MIC (Enterococcus faecium): 4 µg/mL
- MIC (Streptococcus pneumoniae [4]): 0.06 µg/mL
- MIC (Escherichia coli [5]): 0.06 µg/mL
- MIC (Escherichia coli [6]): > 128 µg/mL
- MIC (Escherichia coli [7]): > 128 µg/mL
- MIC (Escherichia coli [8]): > 128 µg/mL
- MIC (Escherichia coli [9]): > 128 µg/mL
- MIC (Klebsiella pneumoniae [10]): > 128 µg/mL
- MIC (Klebsiella pneumoniae [11]): > 128 µg/mL
- MIC (Pseudomonas aeruginosa [12]): > 128 µg/mL
- MIC (Pseudomonas aeruginosa [13]): > 128 µg/mL
- MIC (Pseudomonas aeruginosa [14]): > 128 µg/mL
- MIC50 (Staphylococcus aureus [15]): 0.5 µg/mL
- MIC90 (Staphylococcus aureus [15]): 1 µg/mL
- Ratio (Staphylococcus aureus [16]): 8
- Ratio (Staphylococcus aureus [17]): 8
- Ratio (Enterococcus faecalis [18]): 8
- Ratio (Streptococcus pneumoniae [19]): 8
- Ratio (Staphylococcus aureus [20]): 2
- Ratio (Enterococcus faecalis [21]): 2
- Ratio (Streptococcus pneumoniae [22]): 2
